Screening data as filed in PubChem.
Hits are enriched below; roughly 2.5% of the tested compounds scored in any of these assays.
PHOSPHO1 block – blocks human PHOSPHO1 phosphatase activity. actives 1.1% (n = 290,000). AID 1565. inhibition, % at 13.3 µM. Q8TCT1. recombinant PHOSPHO1, absorbance phosphatase assay; in the data active = inhibition above about 60%
EP2 antag – inhibitors of human EP2 prostaglandin E2 receptor; P43116; C6 glioma cells expressing human EP2, cAMP TR-FRET; cells stimulated with saturating PGE2; inhibition, % at 25 µM; actives 0.52% (n = 260,000); AID 1422;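 active = percent inhibition above 40 after rounding to a whole number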;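 note: rat C6 glioma host cells with rolipram phosphodiesterase inhibitor present; the protocol text gives 20 µM as final concentration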
EP2 modulator – modulators of human EP2 prostaglandin E2 receptor. induction, % at 25 µM. actives 0.83% (n = 260,000). P43116. EP2-expressing cells, cAMP HTRF FRET, PGE2 co-stimulation;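 active = compounds whose cAMP rise, as percent of the full-agonist control response, exceeds 60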;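 note: rat C6 glioma line stably carrying human EP2 under a CMV promoter; the protocol text gives 20 µM as final concentration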
PfG6PD inh – PfG6PD (Plasmodium falciparum) enzyme inhibition; inhibition, % at 20 µM; AID 504690; PfGluPho enzyme, NADPH resazurin-diaphorase fluorescence; actives 0.78% (n = 350,000);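 active = inhibition reaching at least a set limit at 20 µM in the primary screen, cut at about 59% in these data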
TbHK1 inh – T. brucei hexokinase 1 inhibition; recombinant TbHK1, G6PDH-coupled NADH A340; inhibition, % at 10 µM; actives 0.11% (n = 220,000);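 active = inhibition of 50% or more in the single-dose primary screen; inactive = inhibition below 50%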
HKDC1 inh – HKDC1 (human) hexokinase inhibition; Q2TB90; recombinant HKDC1, G6PDH/diaphorase resazurin coupled fluorescence; AID 493160; actives 0.16% (n = 340,000); inhibition, % at 20 µM;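 active = inhibition above about 35% when tested at 20 µM, limit read from the data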
Target sequence (Q2TB90 whole entry, looked up): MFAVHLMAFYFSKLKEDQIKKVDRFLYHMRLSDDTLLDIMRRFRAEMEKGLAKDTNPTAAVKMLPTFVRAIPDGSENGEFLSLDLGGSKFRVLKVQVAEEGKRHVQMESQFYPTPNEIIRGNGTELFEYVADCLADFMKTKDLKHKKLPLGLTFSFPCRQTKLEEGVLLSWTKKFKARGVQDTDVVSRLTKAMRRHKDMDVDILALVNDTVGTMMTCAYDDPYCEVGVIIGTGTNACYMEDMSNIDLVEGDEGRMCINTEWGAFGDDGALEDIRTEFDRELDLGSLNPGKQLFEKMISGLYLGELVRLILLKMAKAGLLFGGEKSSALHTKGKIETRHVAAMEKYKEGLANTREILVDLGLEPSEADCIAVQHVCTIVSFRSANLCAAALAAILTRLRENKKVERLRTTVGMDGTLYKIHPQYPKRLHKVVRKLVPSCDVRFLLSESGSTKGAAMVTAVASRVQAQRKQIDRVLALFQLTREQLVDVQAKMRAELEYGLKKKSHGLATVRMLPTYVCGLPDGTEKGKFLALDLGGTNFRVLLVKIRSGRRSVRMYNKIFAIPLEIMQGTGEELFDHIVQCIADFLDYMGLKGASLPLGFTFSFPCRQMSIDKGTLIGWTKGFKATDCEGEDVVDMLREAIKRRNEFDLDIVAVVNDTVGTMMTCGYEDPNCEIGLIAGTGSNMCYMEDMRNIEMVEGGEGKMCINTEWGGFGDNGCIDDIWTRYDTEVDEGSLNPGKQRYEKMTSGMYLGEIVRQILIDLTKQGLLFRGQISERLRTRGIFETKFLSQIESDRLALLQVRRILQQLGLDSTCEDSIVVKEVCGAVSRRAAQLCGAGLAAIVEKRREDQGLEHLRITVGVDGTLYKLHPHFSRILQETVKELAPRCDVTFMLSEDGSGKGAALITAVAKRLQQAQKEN
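Test system: recombinant HKDC1 (HK5) hexokinase enzyme, produced in-house / Doses: 20 µM test compound, 1% DMSO / Timing: 90 min, room temperature / Detection: G6PDH/diaphorase-coupled fluorescence, 1 mM NADP, 100 µM resazurin, 525/613 nm / Control set: DMSO wells with and without enzyme mix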
A number is an active result; – = inactive; · = not tested or not shown; ! = not confirmed by another sample.

SMILES | PHOSPHO1 block | EP2 antag | EP2 modulator | PfG6PD inh | TbHK1 inh | HKDC1 inh
Cc1[nH]c(=O)cc2ccccc12 | 93.8 | – | – | – | – | –
C[C@@]12C[C@H](O)[C@@H]3[C@H](CCC4=CC(=O)CC[C@]43C)[C@H]1CC[C@H]2c1csc(-c2ccccc2)n1 | · | 40 | – | · | · | ·
COc1cc2c(cc1OC)C1=C(C#N)CN(c3ccc(C)c(C)c3)CN1CC2 | · | – | – | · | · | ·
CCN(CC)c1ccc(SS(=O)(=O)O)cc1 | 106! | – | – | – | – | –
Cc1ccc(NC(=S)NNC(=O)c2ccccc2OC(F)F)cc1 | 86.5 | · | – | – | – | –
S=C(NCc1ccccc1)Nc1cccc(Cl)c1 | – | – | – | – | – | –
COc1ccc(CNC(=O)CN(c2cc(C)cc(C)c2)S(=O)(=O)c2c(C)[nH]c(=O)[nH]c2=O)cc1 | 64 | · | · | – | · | –
Cc1ccc(N=Cc2cccc(O)c2O)c(C)c1 | – | – | – | · | – | ·
CCN(CC)S(=O)(=O)c1cccc(-c2n[nH]c(=S)n2/N=C/c2ccc(Br)cc2)c1 | 70 | – | – | – | – | –
Cc1cc(NS(=O)(=O)c2ccc(NC(=S)NC(=O)c3ccc(F)cc3)cc2)no1 | – | 46! | – | – | – | –
CC(C)(C)c1nc(SCC(=O)Nc2nccs2)c2ccccc2n1 | · | – | – | · | · | ·
CCOc1ccc(CCNC(=O)CS(=O)(=O)Cc2nc(-c3ccc(OC)cc3)oc2C)cc1 | 63.9 | · | · | – | · | –
COc1ccc(OC)c(S(=O)(=O)N(C(C)=O)c2ccc3oc(=O)sc3c2)c1 | – | – | – | – | – | –
C/C(=N\NC(=O)C(C)Sc1ccccc1)C(C)(C)C (stereo not drawn) | – | – | – | – | – | –
C=CCNC(=S)NNC(=O)c1cccn(Cc2ccc(Cl)c(Cl)c2)c1=O | 78 | – | – | – | – | –
COc1ccccc1-c1nnc2sc(-c3ccc(N(C)C)cc3)nn12 | – | – | – | – | – | –
CC1(c2ccccc2)CC(C)(C)N2C(=O)Cc3cccc1c32 (stereo not drawn) | – | – | 61.8 | – | – | –
COc1cccc(-c2nnc(SCC(=O)NCc3ccc4c(c3)OCO4)n2Cc2ccco2)c1 | 76 | – | – | – | – | –
CN1CCN(CCCNC(=O)c2ccc(/C=C3\Sc4ccccc4N(Cc4ccccc4F)C3=O)cc2)CC1 | – | 88.0 | – | – | – | –
Cc1ccc(S(=O)(=O)N2CCC(C(=O)O)(c3ccccc3)CC2)cc1 | · | 43.4 | – | · | · | ·
O=C(NC1CCCC1)C(c1ccccc1Cl)N(Cc1ccco1)C(=O)Cc1cccs1 (stereo not drawn) | · | – | 64 | · | · | ·
C/C(N)=C(/C#N)C(=O)COC(=O)c1ccccc1Cc1ccccc1 | – | – | 63 | – | – | –
Cc1ccc(-c2csc3ncn(CC(=O)N4CCCCC4)c(=O)c23)cc1 | · | – | – | · | · | ·
CCC(CC)c1nnc(NC(=O)CN2C(=O)c3ccccc3C2=O)s1 | – | – | – | – | – | –
CC1CC(C)CN(CCC(=O)Nc2ccc(F)c(F)c2)C1 (stereo not drawn) | · | – | – | · | · | ·
SMILES | PHOSPHO1 block | EP2 antag | EP2 modulator | PfG6PD inh | TbHK1 inh | HKDC1 inh
O=[N+]([O-])c1ccc(NN=C(Oc2ccccc2)c2ccc([N+](=O)[O-])cc2)cc1 | · | · | · | – | · | ·
O=C(CSc1ncn(-c2ccccc2)n1)Nc1ccc2c(c1)OCO2 | 82 | – | – | – | – | –
COc1ccc(C(c2nnnn2Cc2ccco2)N2CCN(c3nc4ccccc4s3)CC2)cc1 (stereo not drawn) | · | – | – | · | · | ·
c1ccc(Cc2nn3c(C4COc5ccccc5O4)nnc3s2)cc1 (stereo not drawn) | 62 | – | – | – | – | –
COc1ccc(/C=N/NC(=O)c2nnn(-c3nonc3N)c2-c2cccs2)cc1OC | – | · | · | – | · | –
C[N@@+]1(CCC(=O)c2ccccc2)CC[C@H]2CC[C@H](C2)C1 | · | – | – | · | · | ·
Cn1c(O)c(C=NC(C)(CO)CO)c(=O)n(C)c1=O | · | – | – | · | · | ·
CC(C)c1ncc(CN2CCC(O)(c3cccnc3)CC2)cn1 | · | – | – | · | · | ·
Cc1nn(CCc2n[nH]c(=S)n2-c2ccc(F)cc2)c(C)c1[N+](=O)[O-] | 94 | – | – | – | – | –
CCN(C)Cc1c(C(=O)N2CCc3ccccc3C2)nc2ccc(Cl)cn12 | – | – | – | – | – | –
CC(=O)c1sc(-c2ccccc2)cc1NS(=O)(=O)c1ccccc1 | – | 81 | – | – | – | –
O=C(CSc1ncn(-c2ccccc2)n1)Nc1ccc2c(c1)OCCO2 | 62 | – | – | – | – | –
O=C(CN1CCN(c2cccc(C(F)(F)F)c2)CC1)Nc1ccc2c(c1)OCCCO2 | · | · | · | – | · | ·
CCC(=O)N1c2ccccc2-c2c(ssc2=S)C1(C)C | · | – | – | · | · | ·
C/C(N[O-])=C(\C)[N+]([O-])=[Rh][Cl].CC(=N\[O-])/C(C)=N/[O-].NC(N)=[SH+] | · | 49 | – | · | · | ·
CCOc1ccc2c(c1)-c1c(ssc1=S)C(C)(C)N2C | 69.5 | – | – | – | – | –
Cc1ccc(-n2nnc3c(=O)oc4ccccc4c32)cc1 | – | 86.4 | – | – | – | –
C=CCn1c(O)c(C=Nc2ccccc2Cl)sc1=S | · | – | – | · | · | ·
O=C(COc1ccccc1)Nc1ccc(S(=O)(=O)N2CCOCC2)cc1 | – | 52 | – | – | – | –
CC(C)(C)n1nc2c(c1NC(=O)c1cccc(Cl)c1)CS(=O)(=O)C2 | 64.9 | · | · | – | · | –
Cc1ccc(/C=N/NC(=O)c2c(-c3ccccc3)noc2C)o1 | – | – | – | – | – | –
COc1ccc(N(C(=O)c2csnn2)C(C(=O)NC(C)(C)C)c2cccc(C)c2)cc1 (stereo not drawn) | · | – | – | · | · | ·
O=C(NC1CCN(Cc2ccccc2)CC1)c1ccccc1OCc1ccccc1 | – | · | · | – | · | –
COc1ccc2c(c1)[n+]([O-])c(/C(C)=N/NC(N)=S)c(C)[n+]2[O-] | · | 44.1 | – | · | · | ·
CCCCCCSc1nc2c(c(=O)[nH]c(=O)n2C)n1C | – | – | 64 | – | – | –
SMILES | PHOSPHO1 block | EP2 antag | EP2 modulator | PfG6PD inh | TbHK1 inh | HKDC1 inh
CCC(C(=O)NC1CCCC1)N(C(=O)c1snc(C(N)=O)c1N)c1ccc(C2CCCCC2)cc1 (stereo not drawn) | · | – | – | · | · | ·
O=[N+]([O-])c1ccc(Sc2n[nH]c(-c3ccc(Cl)cc3Cl)n2)nc1 | 67 | – | – | – | – | –
CC(C)(C)c1ccc(/C([O-])=C(/C(=S)NCc2ccco2)[n+]2ccccc2)cc1 | 83.5 | – | – | · | – | ·
COC(=O)c1sc2ncccc2c1OCc1c(Cl)cccc1Cl | – | – | 61.9 | – | – | –
Cc1ccc(C)c(-n2c(SCC(=O)N3CCCCC3)nnc2-c2cccnc2)c1 | · | – | – | · | · | ·
COc1ccccc1NC(=O)C1=C(C)NC2=C(C(=O)CC(C)(C)C2)C1c1cccs1 (stereo not drawn) | · | – | 62.8 | · | · | ·
CC(C)C1Cc2c(C#N)c(N)n(C)c(=S)c2CO1 (stereo not drawn) | 68 | · | – | – | – | –
Cc1c(NC(=O)Nc2ccccc2Cl)c(=O)n(-c2ccccc2)n1C | – | – | – | – | – | –
COc1cccc(-n2sc3c(c2=S)-c2cc(OC)ccc2NC3(C)C)c1 | 88 | – | – | – | – | –
CCn1c(COc2cccc(C)c2)nnc1SCC(=O)NC | · | – | – | · | · | ·
